# Results from ChEMBL document CHEMBL1821590, “Novel dihydropyrimidines and its pyrazole derivatives: synthesis and pharmacological screening” (Eur J Med Chem, 2011).
# Key:
# Format in all cases: functional
# [1] = Antioxidant activity assessed as nitric oxide radical scavenging activity after 150 mins
# Outline: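 10 mM sodium nitroprusside (4 mL), PBS pH 7.4 (1 mL) and sample or ascorbic acid in DMSO (1 mL, 12.5–100 µg/mL), incubated 150 min at 25 °C. Nitrite detected with sulphanilic acid (5 min) then naphthylethylenediamine (30 min, diffused light). Read at […]. Triplicate. % inhibition = [1 − (Vt/Vc)] × 100. IC50 derived from it.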
# [2] = Antioxidant activity assessed as hydrogen peroxide scavenging activity after 10 mins
# Outline: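 H2O2 (20 mM) in PBS pH 7.4. 1 mL of sample or ascorbic acid in methanol (12.5–100 µg/mL) added to 2 mL H2O2 solution. A230 read after 10 min. % inhibition = [1 − (Vt/Vc)] × 100. Triplicate, averaged. IC50 derived from % inhibition across concentrations.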
# [3] = Antioxidant activity assessed as inhibition of lipid peroxidation using egg lecithin liposomes incubated for 1 hr
# Outline: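 Egg lecithin (3 mg/mL, phosphate buffer pH 7.4) sonicated 10 min to form liposomes. Sample or ascorbic acid (12.5–100 µg/mL) added. Peroxidation induced with FeCl3 and L-ascorbic acid, 1 h at 37 °C. Stopped with HCl/TCA/TBA/BHA, boiled 15 min, centrifuged, supernatant read at 532 nm. Triplicate. % inhibition vs control. IC50 derived.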
# [4] = Antioxidant activity assessed as potassium ferricyanide ion reducing power after 20 mins
# Outline: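 Oyaizu method. Samples or ascorbic acid in DMF (12.5–100 µg/mL) mixed with 0.2 M phosphate buffer pH 6.6 and 1% potassium ferricyanide, 20 min at 50 °C. 10% TCA added, centrifuged. Supernatant mixed with water and 0.1% FeCl3, read at 700 nm. % = [(Vt/Vc) − 1] × 100. IC50 derived.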
# [5] = Antiinflammatory activity assessed as inhibition of albumin denaturation at 100 ug/ml by UV-visible spectrophotometry
# Outline: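 Compounds dissolved in minimal DMF, diluted in PBS pH 7.4 (final DMF <2.5%). 1 mL test solution (100 µg/mL) plus 1 mL 1% albumin in PBS, 15 min at 27 ± 1 °C, then heated 10 min at 60 ± 1 °C. After cooling, turbidity read at 660 nm. % inhibition = [(Vt/Vc) − 1] × 100 against a no-drug control. Triplicate, averaged. Diclofenac standard.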
# [6] = system: Metaphire posthuma; assay: Anthelmintic activity against Pheretima posthuma assessed as time taken for complete parasite paralysis at 0.1% w/v
# Outline: (§1)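 Earthworms (Pheretima posthuma) exposed to test solutions at 0.1, 0.2 and 0.5% w/v; time in minutes to complete paralysis (worms motionless) recorded. Albendazole as standard. Mean of three determinations ± S.D.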
# [7] = system: Metaphire posthuma; assay: Anthelmintic activity against Pheretima posthuma assessed as time taken for complete parasite paralysis at 0.2% w/v; outline: as §1
# [8] = system: Metaphire posthuma; assay: Anthelmintic activity against Pheretima posthuma assessed as time taken for complete parasite paralysis at 0.5% w/v; outline: as §1
# [9] = system: Metaphire posthuma; assay: Anthelmintic activity against Pheretima posthuma assessed as time taken for parasite death at 0.1% w/v
# Outline: (§2)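 Earthworms (Pheretima posthuma, spelled Perituma posthuma in text) exposed to test compounds at 0.1, 0.2 and 0.5% w/v. Albendazole served as standard, with an untreated control. Paralysis was recorded as the time until worms became motionless, then time to death was recorded, in minutes. Each value is the mean of three determinations with S.D.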
# [10] = system: Metaphire posthuma; assay: Anthelmintic activity against Pheretima posthuma assessed as time taken for parasite death at 0.2% w/v; outline: as §2
# [11] = system: Metaphire posthuma; assay: Anthelmintic activity against Pheretima posthuma assessed as time taken for parasite death at 0.5% w/v; outline: as §2
# [12] = system: Escherichia coli; assay: Antimicrobial activity against Escherichia coli at 25 ug/ml by agar plate diffusion technique; conditions: read-out: IZ
# Outline: (§3)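 Agar plate diffusion against E. coli, P. aeruginosa, S. aureus and B. subtilis, with compounds at 25, 50 and 100 µg/mL. Streptomycin as standard.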
# [13] = system: Escherichia coli; assay: Antimicrobial activity against Escherichia coli at 50 ug/ml by agar plate diffusion technique; conditions: read-out: IZ; outline: as §3
# [14] = system: Escherichia coli; assay: Antimicrobial activity against Escherichia coli at 100 ug/ml by agar plate diffusion technique; conditions: read-out: IZ; outline: as §3
# [15] = system: Pseudomonas aeruginosa; assay: Antimicrobial activity against Pseudomonas aeruginosa at 25 ug/ml by agar plate diffusion technique; conditions: read-out: IZ; outline: as §3
# [16] = system: Pseudomonas aeruginosa; assay: Antimicrobial activity against Pseudomonas aeruginosa at 50 ug/ml by agar plate diffusion technique; conditions: read-out: IZ; outline: as §3
# [17] = system: Pseudomonas aeruginosa; assay: Antimicrobial activity against Pseudomonas aeruginosa at 100 ug/ml by agar plate diffusion technique; conditions: read-out: IZ; outline: as §3
# [18] = system: Bacillus subtilis; assay: Antimicrobial activity against Bacillus subtilis at 25 ug/ml by agar plate diffusion technique; conditions: read-out: IZ; outline: as §3
# [19] = system: Bacillus subtilis; assay: Antimicrobial activity against Bacillus subtilis at 50 ug/ml by agar plate diffusion technique; conditions: read-out: IZ; outline: as §3
# [20] = system: Bacillus subtilis; assay: Antimicrobial activity against Bacillus subtilis at 100 ug/ml by agar plate diffusion technique; conditions: read-out: IZ; outline: as §3
# [21] = system: Staphylococcus aureus; assay: Antimicrobial activity against Staphylococcus aureus at 25 ug/ml by agar plate diffusion technique; conditions: read-out: IZ; outline: as §3
# [22] = system: Staphylococcus aureus; assay: Antimicrobial activity against Staphylococcus aureus at 50 ug/ml by agar plate diffusion technique; conditions: read-out: IZ; outline: as §3
# [23] = system: Staphylococcus aureus; assay: Antimicrobial activity against Staphylococcus aureus at 100 ug/ml by agar plate diffusion technique; conditions: read-out: IZ; outline: as §3
# [24] = system: Candida albicans; assay: Antimicrobial activity against Candida albicans at 25 ug/ml by paper disc method; conditions: read-out: IZ
# Outline: (§4)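 Paper disc method against A. niger and C. albicans, with compounds at 25, 50 and 100 µg/mL. Amphotericin-B as standard.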
# [25] = system: Candida albicans; assay: Antimicrobial activity against Candida albicans at 50 ug/ml by paper disc method; conditions: read-out: IZ; outline: as §4
# [26] = system: Candida albicans; assay: Antimicrobial activity against Candida albicans at 100 ug/ml by paper disc method; conditions: read-out: IZ; outline: as §4
# [27] = system: Aspergillus niger; assay: Antimicrobial activity against Aspergillus niger at 25 ug/ml by paper disc method; conditions: read-out: IZ; outline: as §4
# [28] = system: Aspergillus niger; assay: Antimicrobial activity against Aspergillus niger at 50 ug/ml by paper disc method; conditions: read-out: IZ; outline: as §4
# [29] = system: Aspergillus niger; assay: Antimicrobial activity against Aspergillus niger at 100 ug/ml by paper disc method; conditions: read-out: IZ; outline: as §4
Structure (SMILES),IC50 [1] [µg/mL],IC50 [2] [µg/mL],IC50 [3] [µg/mL],IC50 [4] [µg/mL],inhibition [5] [%],Time [6] [min],Time [7] [min],Time [8] [min],Time [9] [min],Time [10] [min],Time [11] [min],zone of inhibition at 25 µg/mL [12] [mm],zone of inhibition at 50 µg/mL [13] [mm],zone of inhibition at 100 µg/mL [14] [mm],zone of inhibition at 25 µg/mL [15] [mm],zone of inhibition at 50 µg/mL [16] [mm],zone of inhibition at 100 µg/mL [17] [mm],zone of inhibition at 25 µg/mL [18] [mm],zone of inhibition at 50 µg/mL [19] [mm],zone of inhibition at 100 µg/mL [20] [mm],other results
CCOC(=O)c1cnn(-c2nc(-c3ccccc3Cl)c(C#N)c(=O)n2C)c1N,93,98,102,78,74.2,58.08,42.05,46.18,72.26,57.5,51.7,13.2,20.5,26.9,12.2,16.3,23.9,13.4,17.2,26.2,zone of inhibition at 25 µg/mL [21]: 14.6 mm; zone of inhibition at 50 µg/mL [22]: 18.3 mm; zone of inhibition at 100 µg/mL [23]: 24.3 mm; zone of inhibition at 25 µg/mL [24]: 11.5 mm; zone of inhibition at 50 µg/mL [25]: 14.9 mm; zone of inhibition at 100 µg/mL [26]: 20.2 mm; zone of inhibition at 25 µg/mL [27]: 12.2 mm; zone of inhibition at 50 µg/mL [28]: 15.1 mm; zone of inhibition at 100 µg/mL [29]: 22.4 mm
CCOC(=O)c1cnn(-c2nc(-c3cccc(O)c3O)c(C#N)c(=O)n2C)c1N,58,53,49,41,57.6,60.22,65.54,53.34,70.56,75.78,60.74,13.1,16,22.9,10.3,12.8,20.3,14.4,15.1,21.8,zone of inhibition at 25 µg/mL [21]: 12.7 mm; zone of inhibition at 50 µg/mL [22]: 16.1 mm; zone of inhibition at 100 µg/mL [23]: 20.3 mm; zone of inhibition at 25 µg/mL [24]: 10.4 mm; zone of inhibition at 50 µg/mL [25]: 13.3 mm; zone of inhibition at 100 µg/mL [26]: 17.7 mm; zone of inhibition at 25 µg/mL [27]: 9.48 mm; zone of inhibition at 50 µg/mL [28]: 11.7 mm; zone of inhibition at 100 µg/mL [29]: 17.2 mm
CSc1nc(-c2ccccc2F)c(C#N)c(=O)n1C,78,63,58,61,69.3,72.34,71.4,55.17,90.4,85.73,69.54,10.9,13.8,14.2,9.17,10.4,11.8,16.9,20.2,29.4,zone of inhibition at 25 µg/mL [21]: 12.2 mm; zone of inhibition at 50 µg/mL [22]: 15.3 mm; zone of inhibition at 100 µg/mL [23]: 20.9 mm; zone of inhibition at 25 µg/mL [24]: 10.8 mm; zone of inhibition at 50 µg/mL [25]: 12.1 mm; zone of inhibition at 100 µg/mL [26]: 16 mm; zone of inhibition at 25 µg/mL [27]: 12.7 mm; zone of inhibition at 50 µg/mL [28]: 14.9 mm; zone of inhibition at 100 µg/mL [29]: 22.7 mm
CSc1nc(-c2ccccc2Cl)c(C#N)c(=O)n1C,81,67,72,76,72.2,55.29,40.27,40.61,72.39,55.8,50.24,9.64,10.2,12.4,8.52,10.4,12,14.2,19.3,28.8,zone of inhibition at 25 µg/mL [21]: 9.4 mm; zone of inhibition at 50 µg/mL [22]: 12.3 mm; zone of inhibition at 100 µg/mL [23]: 16.8 mm; zone of inhibition at 25 µg/mL [24]: 9.18 mm; zone of inhibition at 50 µg/mL [25]: 13.8 mm; zone of inhibition at 100 µg/mL [26]: 20.8 mm; zone of inhibition at 25 µg/mL [27]: 10.6 mm; zone of inhibition at 50 µg/mL [28]: 10.6 mm; zone of inhibition at 100 µg/mL [29]: 17.5 mm
